Results as given in ChEMBL document CHEMBL4152200, “Targeting the entrance channel of NNIBP: Discovery of diarylnicotinamide 1,4-disubstituted 1,2,3-triazoles as novel HIV-1 NNRTIs with high potency against wild-type and E138K mutant virus” (Eur J Med Chem, 2018).

Tested on: Human immunodeficiency virus 1
Test: Antiviral activity against HIV1 harboring reverse transcriptase K103N mutant infected in human MT4 cells assessed as inhibition of viral replication after 5 days by MTT assay
Type: functional, organism-based
Conditions: Human immunodeficiency virus 1, MT4, 120 h
In the case of `Cc1cc(C)c(Oc2cc(Nc3ccc(C#N)cc3)ncc2C(=O)NCc2cn(CCC#N)nn2)c(C)c1`, the EC50 is reported as 250 nM. With `Cc1cc(C)c(Oc2cc(Nc3ccc(C#N)cc3)ncc2C(=O)NCc2cn(CC(N)=O)nn2)c(C)c1` the EC50 was 1030 nM.

Tested on: not listed separately
Test: Selectivity index, ratio of CC50 for human MT4 cells to EC50 for HIV1 harboring reverse transcriptase K103N mutant
Type: toxicity
Conditions: read-out: Ratio CC50/EC50
Method in brief: (§1)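 SI is CC₅₀ divided by EC₅₀, both by MTT after 5 days in MT-4 cells. CC₅₀ comes from mock-infected cultures run in parallel and is the concentration reducing their viability by 50%. EC₅₀ comes from cultures infected with the given mutant strain at 100–300 CCID₅₀.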
Work on `Cc1cc(C)c(Oc2cc(Nc3ccc(C#N)cc3)ncc2C(=O)NCc2cn(CCC#N)nn2)c(C)c1` yielded a selectivity ratio of 158. For `Cc1cc(C)c(Oc2cc(Nc3ccc(C#N)cc3)ncc2C(=O)NCc2cn(CC(N)=O)nn2)c(C)c1`, the selectivity ratio was 23.

Tested on: Human immunodeficiency virus 1
Test: Resistance factor, ratio of EC50 for HIV1 harboring reverse transcriptase Y181C mutant to EC50 for wild-type HIV-1 3B
Type: functional
Conditions: not given
Method in brief: (§2)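 Resistance fold is EC₅₀ against the mutant strain divided by EC₅₀ against WT IIIB. Both EC₅₀ values come from the 5-day MTT protection assay in MT-4 cells infected with 100–300 CCID₅₀ of virus.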
In the case of `Cc1cc(C)c(Oc2cc(Nc3ccc(C#N)cc3)ncc2C(=O)NCc2cn(CCC#N)nn2)c(C)c1`, the “Ratio EC50” value is reported as 4.5. For `Cc1cc(C)c(Oc2cc(Nc3ccc(C#N)cc3)ncc2C(=O)NCc2cn(CC(N)=O)nn2)c(C)c1`, the “Ratio EC50” value was 4.8.

Tested on: Human immunodeficiency virus 1
Test: Resistance factor, ratio of EC50 for HIV1 harboring reverse transcriptase E138K mutant to EC50 for wild-type HIV-1 3B
Type: functional
Conditions: not given
Method in brief: as §2
For `Cc1cc(C)c(Oc2cc(Nc3ccc(C#N)cc3)ncc2C(=O)NCc2cn(CCC#N)nn2)c(C)c1`, the “Ratio EC50” value was 0.8. With `Cc1cc(C)c(Oc2cc(Nc3ccc(C#N)cc3)ncc2C(=O)NCc2cn(CC(N)=O)nn2)c(C)c1` the “Ratio EC50” value was 0.9.

Tested on: not listed separately
Test: Selectivity index, ratio of CC50 for human MT4 cells to EC50 for HIV1 harboring reverse transcriptase L100I mutant
Type: toxicity
Conditions: read-out: Ratio CC50/EC50
Method in brief: as §1
Work on `Cc1cc(C)c(Oc2cc(Nc3ccc(C#N)cc3)ncc2C(=O)NCc2cn(CCC#N)nn2)c(C)c1` yielded a selectivity ratio of 38. Compound `Cc1cc(C)c(Oc2cc(Nc3ccc(C#N)cc3)ncc2C(=O)NCc2cn(CC(N)=O)nn2)c(C)c1` has a selectivity ratio of 7.

Tested on: not listed separately
Test: Selectivity index, ratio of CC50 for human MT4 cells to EC50 for wild-type HIV1 3B
Type: toxicity
Conditions: read-out: Ratio CC50/EC50
Method in brief: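 Wild-type HIV-1 IIIB at 100–300 CCID50 added to MT-4 cells with compound, with mock-infected wells in parallel. MTT viability was read at day 5. […] SI = CC50/EC50.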
`Cc1cc(C)c(Oc2cc(Nc3ccc(C#N)cc3)ncc2C(=O)NCc2cn(CC(N)=O)nn2)c(C)c1` gave a selectivity ratio of 139.

Tested on: not listed separately
Test: Selectivity index, ratio of CC50 for human MT4 cells to EC50 for HIV1 harboring reverse transcriptase F227L/V106A mutant
Type: toxicity
Conditions: read-out: Ratio CC50/EC50
Method in brief: as §1
`Cc1cc(C)c(Oc2cc(Nc3ccc(C#N)cc3)ncc2C(=O)NCc2cn(CCC#N)nn2)c(C)c1` showed a selectivity ratio of 121. `Cc1cc(C)c(Oc2cc(Nc3ccc(C#N)cc3)ncc2C(=O)NCc2cn(CC(N)=O)nn2)c(C)c1` showed a selectivity ratio of 13.

Tested on: Human immunodeficiency virus 1
Test: Antiviral activity against wild-type HIV-1 3B infected in human MT4 cells assessed as inhibition of viral replication after 5 days by MTT assay
Type: functional, organism-based
Conditions: Human immunodeficiency virus 1, 3B, MT4, 120 h
Work on `Cc1cc(C)c(Oc2cc(Nc3ccc(C#N)cc3)ncc2C(=O)NCc2cn(CCC#N)nn2)c(C)c1` yielded an EC50 of 20 nM. Work on `Cc1cc(C)c(Oc2cc(Nc3ccc(C#N)cc3)ncc2C(=O)NCc2cn(CC(N)=O)nn2)c(C)c1` yielded an EC50 of 172 nM.

Tested on: Human immunodeficiency virus 1
Test: Antiviral activity against HIV1 harboring reverse transcriptase Y188L mutant infected in human MT4 cells assessed as inhibition of viral replication after 5 days by MTT assay
Type: functional, organism-based
Conditions: Human immunodeficiency virus 1, MT4, 120 h
Method in brief: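 MT-4 cells in exponential growth, resuspended into wells holding HIV-1 stock (IIIB, RES056 K103N/Y181C, F227L/V106A, L100I, K103N, E138K, Y181C or Y188L) at 100–300 CCID₅₀, or into mock-infected wells. Viability read by MTT reduction to formazan, measured spectrophotometrically 5 days post-infection. EC₅₀ is the concentration giving 50% protection against virus-induced cytotoxicity.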
`Cc1cc(C)c(Oc2cc(Nc3ccc(C#N)cc3)ncc2C(=O)NCc2cn(CCC#N)nn2)c(C)c1` showed an EC50 of 2240 nM. With `Cc1cc(C)c(Oc2cc(Nc3ccc(C#N)cc3)ncc2C(=O)NCc2cn(CC(N)=O)nn2)c(C)c1` the EC50 was 4460 nM.

Tested on: Human immunodeficiency virus 1
Test: Antiviral activity against HIV-1 RES056 harboring reverse transcriptase K103N/Y181C double mutant infected in human MT4 cells assessed as inhibition of viral replication after 5 days by MTT assay
Type: functional, organism-based
Conditions: Human immunodeficiency virus 1, RES056, MT4, 120 h
For `Cc1cc(C)c(Oc2cc(Nc3ccc(C#N)cc3)ncc2C(=O)NCc2cn(CCC#N)nn2)c(C)c1`, the EC50 was 2310 nM. `Cc1cc(C)c(Oc2cc(Nc3ccc(C#N)cc3)ncc2C(=O)NCc2cn(CC(N)=O)nn2)c(C)c1` showed an EC50 of 5330 nM.

Tested on: not listed separately
Test: Selectivity index, ratio of CC50 for human MT4 cells to EC50 for HIV1 harboring reverse transcriptase Y181C mutant
Type: toxicity
Conditions: read-out: Ratio CC50/EC50
Method in brief: as §1
In the case of `Cc1cc(C)c(Oc2cc(Nc3ccc(C#N)cc3)ncc2C(=O)NCc2cn(CCC#N)nn2)c(C)c1`, the selectivity ratio is reported as 450. `Cc1cc(C)c(Oc2cc(Nc3ccc(C#N)cc3)ncc2C(=O)NCc2cn(CC(N)=O)nn2)c(C)c1` gave a selectivity ratio of 29.

Tested on: Human immunodeficiency virus 1
Test: Resistance factor, ratio of EC50 for HIV1 harboring reverse transcriptase L100I mutant to EC50 for wild-type HIV-1 3B
Type: functional
Conditions: not given
Method in brief: as §2
In the case of `Cc1cc(C)c(Oc2cc(Nc3ccc(C#N)cc3)ncc2C(=O)NCc2cn(CCC#N)nn2)c(C)c1`, the “Ratio EC50” value is reported as 53. In the case of `Cc1cc(C)c(Oc2cc(Nc3ccc(C#N)cc3)ncc2C(=O)NCc2cn(CC(N)=O)nn2)c(C)c1`, the “Ratio EC50” value is reported as 20.5.

Tested on: not listed separately
Test: Selectivity index, ratio of CC50 for human MT4 cells to EC50 for HIV1 harboring reverse transcriptase E138K mutant
Type: toxicity
Conditions: read-out: Ratio CC50/EC50
Method in brief: as §1
`Cc1cc(C)c(Oc2cc(Nc3ccc(C#N)cc3)ncc2C(=O)NCc2cn(CCC#N)nn2)c(C)c1` showed a selectivity ratio of 2630. With `Cc1cc(C)c(Oc2cc(Nc3ccc(C#N)cc3)ncc2C(=O)NCc2cn(CC(N)=O)nn2)c(C)c1` the selectivity ratio was 159.

Tested on: not listed separately
Test: Selectivity index, ratio of CC50 for human MT4 cells to EC50 for HIV-1 RES056 harboring reverse transcriptase K103N/Y181C double mutant infected in human MT4 cells
Type: toxicity, cell-based
Conditions: read-out: Ratio CC50/EC50
Method in brief: as §1
`Cc1cc(C)c(Oc2cc(Nc3ccc(C#N)cc3)ncc2C(=O)NCc2cn(CC(N)=O)nn2)c(C)c1` showed a selectivity ratio of 5.

Tested on: not listed separately
Test: Selectivity index, ratio of CC50 for human MT4 cells to EC50 for HIV1 harboring reverse transcriptase Y188L mutant
Type: toxicity
Conditions: read-out: Ratio CC50/EC50
Method in brief: as §1
With `Cc1cc(C)c(Oc2cc(Nc3ccc(C#N)cc3)ncc2C(=O)NCc2cn(CCC#N)nn2)c(C)c1` the selectivity ratio was 18. `Cc1cc(C)c(Oc2cc(Nc3ccc(C#N)cc3)ncc2C(=O)NCc2cn(CC(N)=O)nn2)c(C)c1` showed a selectivity ratio of 5.

Tested on: Human immunodeficiency virus 1
Test: Resistance factor, ratio of EC50 for HIV1 harboring reverse transcriptase F227L/V106A mutant to EC50 for wild-type HIV-1 3B
Type: functional
Conditions: not given
Method in brief: as §2
In the case of `Cc1cc(C)c(Oc2cc(Nc3ccc(C#N)cc3)ncc2C(=O)NCc2cn(CCC#N)nn2)c(C)c1`, the “Ratio EC50” value is reported as 16.5. In the case of `Cc1cc(C)c(Oc2cc(Nc3ccc(C#N)cc3)ncc2C(=O)NCc2cn(CC(N)=O)nn2)c(C)c1`, the “Ratio EC50” value is reported as 10.5.

Tested on: Human immunodeficiency virus 1
Test: Resistance factor, ratio of EC50 for HIV1 harboring reverse transcriptase K103N mutant to EC50 for wild-type HIV-1 3B
Type: functional
Conditions: not given
Method in brief: as §2
For `Cc1cc(C)c(Oc2cc(Nc3ccc(C#N)cc3)ncc2C(=O)NCc2cn(CCC#N)nn2)c(C)c1`, the “Ratio EC50” value was 12.5. For `Cc1cc(C)c(Oc2cc(Nc3ccc(C#N)cc3)ncc2C(=O)NCc2cn(CC(N)=O)nn2)c(C)c1`, the “Ratio EC50” value was 6.

Tested on: Human immunodeficiency virus 1
Test: Antiviral activity against HIV1 harboring reverse transcriptase L100I mutant infected in human MT4 cells assessed as inhibition of viral replication after 5 days by MTT assay
Type: functional, organism-based
Conditions: Human immunodeficiency virus 1, MT4, 120 h
Compound `Cc1cc(C)c(Oc2cc(Nc3ccc(C#N)cc3)ncc2C(=O)NCc2cn(CCC#N)nn2)c(C)c1` has an EC50 of 1060 nM. With `Cc1cc(C)c(Oc2cc(Nc3ccc(C#N)cc3)ncc2C(=O)NCc2cn(CC(N)=O)nn2)c(C)c1` the EC50 was 3520 nM.

Tested on: Human immunodeficiency virus 1
Test: Antiviral activity against HIV1 harboring reverse transcriptase F227L/V106A double mutant infected in human MT4 cells assessed as inhibition of viral replication after 5 days by MTT assay
Type: functional, organism-based
Conditions: Human immunodeficiency virus 1, MT4, 120 h
Compound `Cc1cc(C)c(Oc2cc(Nc3ccc(C#N)cc3)ncc2C(=O)NCc2cn(CCC#N)nn2)c(C)c1` has an EC50 of 330 nM. `Cc1cc(C)c(Oc2cc(Nc3ccc(C#N)cc3)ncc2C(=O)NCc2cn(CC(N)=O)nn2)c(C)c1` gave an EC50 of 1800 nM.

Tested on: Human immunodeficiency virus 1
Test: Resistance factor, ratio of EC50 for HIV1 harboring reverse transcriptase Y188L mutant to EC50 for wild-type HIV-1 3B
Type: functional
Conditions: not given
Method in brief: as §2
For `Cc1cc(C)c(Oc2cc(Nc3ccc(C#N)cc3)ncc2C(=O)NCc2cn(CCC#N)nn2)c(C)c1`, the “Ratio EC50” value was 112. With `Cc1cc(C)c(Oc2cc(Nc3ccc(C#N)cc3)ncc2C(=O)NCc2cn(CC(N)=O)nn2)c(C)c1` the “Ratio EC50” value was 25.9.

Tested on: Human immunodeficiency virus 1
Test: Antiviral activity against HIV1 harboring reverse transcriptase E138K mutant infected in human MT4 cells assessed as inhibition of viral replication after 5 days by MTT assay
Type: functional, organism-based
Conditions: Human immunodeficiency virus 1, MT4, 120 h
For `Cc1cc(C)c(Oc2cc(Nc3ccc(C#N)cc3)ncc2C(=O)NCc2cn(CCC#N)nn2)c(C)c1`, the EC50 was 15 nM. Work on `Cc1cc(C)c(Oc2cc(Nc3ccc(C#N)cc3)ncc2C(=O)NCc2cn(CC(N)=O)nn2)c(C)c1` yielded an EC50 of 150 nM.

Tested on: Human immunodeficiency virus 1
Test: Antiviral activity against HIV1 harboring reverse transcriptase Y181C mutant infected in human MT4 cells assessed as inhibition of viral replication after 5 days by MTT assay
Type: functional, organism-based
Conditions: Human immunodeficiency virus 1, MT4, 120 h
Compound `Cc1cc(C)c(Oc2cc(Nc3ccc(C#N)cc3)ncc2C(=O)NCc2cn(CCC#N)nn2)c(C)c1` has an EC50 of 89 nM. For `Cc1cc(C)c(Oc2cc(Nc3ccc(C#N)cc3)ncc2C(=O)NCc2cn(CC(N)=O)nn2)c(C)c1`, the EC50 was 830 nM.

Tested on: MT4
Test: Cytotoxicity against human MT4 cells assessed as decrease in cell viability after 5 days by MTT assay
Type: cell-based
Conditions: mt4, 120 h
Method in brief: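 Mock-infected MT-4 cells, exponentially growing, seeded with compound in culture medium without virus; run in parallel with the antiviral assay. Viability read spectrophotometrically by MTT reduction five days later.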
In the case of `Cc1cc(C)c(Oc2cc(Nc3ccc(C#N)cc3)ncc2C(=O)NCc2cn(CCC#N)nn2)c(C)c1`, the CC50 is reported as 40200 nM. With `Cc1cc(C)c(Oc2cc(Nc3ccc(C#N)cc3)ncc2C(=O)NCc2cn(CC(N)=O)nn2)c(C)c1` the CC50 was 24000 nM.
